Shown are actives, neighbours in structure and some others; about 5.2% of the full set was active somewhere.
ALR H2O2 inh: inhibitors of human ALR sulfhydryl oxidase, primary screen, biochemical, H2O2 detection, HRP-luminol luminescence, single point | FAD-linked sulfhydryl oxidase ALR (Homo sapiens), P55789 | purified ALR, DTT oxidation | inhibition, % (concentration not given with the values) | 290,000 compounds, 3.8% hits | AID 485317, 2010;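 active = mean replicate inhibition above about 79%, with every replicate also reaching it, limit read from the data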
Target sequence (P55789 whole entry, looked up): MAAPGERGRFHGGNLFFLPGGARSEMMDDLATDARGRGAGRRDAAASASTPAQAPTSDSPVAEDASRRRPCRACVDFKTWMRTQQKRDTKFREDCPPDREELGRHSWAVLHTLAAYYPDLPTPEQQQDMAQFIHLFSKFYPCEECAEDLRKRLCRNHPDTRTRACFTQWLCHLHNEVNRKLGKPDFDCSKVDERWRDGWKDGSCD
EBNA-1 inhibitor: EBNA-1 DNA-binding inhibitors, primary screen, biochemical, fluorescence polarization; AID 1950, 2009; 300,000 compounds, 0.34% hits; inhibition, % at 14.8 µM; in the data active = inhibition above about 28%
NS3 helicase inh: inhibitors of HCV NS3 helicase, primary screen, biochemical, Cy5 molecular beacon fluorescence. Hepatitis C virus NS3 helicase. NS3 helicase DNA unwinding. inhibition, % at 10.9 µM. 290,000 compounds, 0.56% hits. AID 1800, 2009;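 active = inhibition above the mean of all tested compounds plus 3 SD, set per campaign, cut at about 35% in these data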;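 note: 0% = DMSO wells and 100% = thioflavine S control wells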
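Material: hepatitis C virus NS3 helicase domain fragment enzyme; measured by: Cy5 fluorescence, 0 and 60 min reads; control set: DMSO and thioflavine S; incubation: 60 min unwinding reaction at 25 °C after ATP addition; read-out basis: % inhibition from 60/0 min fluorescence ratio, DMSO 0%, thioflavine S 100%; repeats: singlicate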
HCV core dimer: inhibitors of HCV core protein dimerization, primary screen, biochemical, TR-FRET, high-throughput; AID 1899, 2009; 300,000 compounds, 0.33% hits; inhibition, % at 5 µM; TR-FRET GST/Flag-core106 dimerization, 1536-well;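 active = inhibition above the mean of all tested compounds plus 3 SD, set per screening campaign, cut at about 45% in these data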
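Material: Tagged HCV core106 pair (GST and Flag) | Amount: GST-core106 13.5 nM, Flag-core106 17 nM | Medium: KF-containing HEPES buffer, pH 7.45, DTT, CHAPS, BSA | Reagent: Eu donor and XL665 acceptor anti-tag antibodies | Schedule: 4 h at 22.5 °C | Technique: Time-resolved FRET, ex 340 nm, em 617 and 671 nm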
PfM18AAP inh: PfM18AAP inhibitors, malaria aminopeptidase, primary screen, biochemical, QFRET, recombinant enzyme. 290,000 compounds, 1.2% hits. H-Glu-NHMec fluorogenic cleavage. inhibition, % at 7.35 µM. M18 aspartyl aminopeptidase (Plasmodium falciparum 3D7);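 active = inhibition above the campaign mean inhibition over all tested compounds plus 3 SD, cut at about 28% in these data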;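 note: 0% = plate median of test compound wells and 100% = 2 mM ZnCl2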
ZTA DNA inh: ZTA (EBV) inhibition in EBNA-1 counter-screen | P03206 | AID 2234 | ZTA-DNA binding, fluorescence polarization | 320,000 compounds, 0.15% hits | inhibition, % at 11 µM; in the data active = inhibition above about 33%
Target sequence (P03206 whole entry, looked up): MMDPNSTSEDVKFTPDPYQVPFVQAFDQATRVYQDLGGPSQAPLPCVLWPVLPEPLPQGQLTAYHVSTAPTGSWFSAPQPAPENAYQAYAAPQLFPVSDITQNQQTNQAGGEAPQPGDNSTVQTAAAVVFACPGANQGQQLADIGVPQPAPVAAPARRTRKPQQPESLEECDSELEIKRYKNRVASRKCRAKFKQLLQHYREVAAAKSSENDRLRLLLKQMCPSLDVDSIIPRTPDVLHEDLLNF
Active calls of the source: *; · = not tested or not shown.

SMILES	ALR H2O2 inh	EBNA-1 inhibitor	NS3 helicase inh	HCV core dimer	PfM18AAP inh	ZTA DNA inh
Fc1ccc(Br)cc1C1C=C(c2ccc(Br)cc2)Nc2ncnn21 (stereo not given)	90*	-4	7	10	6	4
Cc1ccc(C(=O)NC(=S)NNC(=O)COc2ccc([N+](=O)[O-])cc2)cc1	99*	-2	-3	-1	14	-5
COc1ccc(OC)c(NC(=O)CN(c2ccc(C)cc2)S(=O)(=O)c2c(C)noc2C)c1	-5	1	-3	6	-2	0
CC(C)C(NC(=O)c1ccccc1)C(=O)OCC(=O)N1CCN(c2ccccc2)CC1 (stereo not given)	·	·	·	·	·	1
CCn1cc(SCC(N)=O)c2ccccc21	96*	-12	-4	6	2	5
Cc1cc([N+](=O)[O-])nn1CCCC(=O)N1CCN(c2ccccc2)CC1	98*	12	6	15	-6	21
Cc1ccc(Nc2c(-c3ccco3)nc3ccccn23)cc1	99*	1	27	-15	-3	-17
CC(=O)Nc1ccc(SCC(=O)N(CCC#N)c2cc(C)cc(C)c2)cc1	98*	-3	1	-7	-8	-2
O=C(CNCC1CCCO1)Nc1ccc(N2CCCCCC2)cc1 (stereo not given)	·	-11	-16	-22	9	4
COc1ccc(CN2CCNC(=O)C2CC(=O)NCCC2=CCCCC2)cc1OC (stereo not given)	-8	-6	-2	-5	-4	14
CCN(CC)C(=O)CSc1nc(O)cc(=O)n1-c1ccccc1OC	99*	9	11	2	6	14
COc1ccc(NC(=O)CSc2nc3ncccc3[nH]2)cc1OC	96*	-5	1	-1	2	4
Cc1ccc(Nc2c(F)c(F)c(F)c(F)c2C(=O)O)cc1	87*	-10	6	4	-6	2
CCN1CCN(c2nc3c(c(=O)[nH]c(=O)n3C)n2CCSc2nc3ccccc3s2)CC1	·	-9	7	-7	2	-10
COc1ccc(N2CCN(c3ccc4nnc(CCC(=O)Nc5ccc(C)cc5)n4n3)CC2)cc1	92*	10	-25	12	4	4
Cc1ccc(NC(=O)CCC(=O)NNC(=S)Nc2ccc(F)cc2F)cc1C	63	-14	19	-16	6	-4
COc1ccc(C2CC(=O)N3CN(c4ccc(C)c(Cl)c4)CSC3=C2C#N)cc1 (stereo not given)	-20	2	32	4	17	3
Cc1cc(O)ccc1Nc1nc(-c2sc(N)nc2C)cs1	85*	-5	-4	-12	23	-3
COc1ccc(C(=O)NC2CCCCC2)cc1OC1CCN(C(C)C)CC1	0	3	7	2	3	1
CN(C)c1ccc(NC(=O)COC(=O)Cn2nnc3ccccc32)cc1	99*	5	-3	-4	-1	-10
CCOc1ccc(C(C)=O)cc1CN1C(=O)C(=O)N(CC)C1=O	0	-9	26	5	-7	7
COc1ccccc1C(=O)NCCC(=O)NC1CCC(C)CC1 (stereo not given)	-2	·	·	·	·	-4
CN(C(=O)Nc1ccccc1)C1CCCc2ccccc21 (stereo not given)	·	-2	-2	4	5	21
COc1ccccc1NC(=O)C1CCN(S(=O)(=O)c2ccc3c(c2)NC(=O)CO3)CC1	-14	3	3	-2	-4	-5
NCCN1C(=O)S/C(=C\c2ccc3c(c2)OCO3)C1=O	92*	-2	5	-1	15	-11
SMILES	ALR H2O2 inh	EBNA-1 inhibitor	NS3 helicase inh	HCV core dimer	PfM18AAP inh	ZTA DNA inh
COc1ccc(S(=O)(=O)Cc2ccc(C(=O)N3CCCC3)o2)cc1	94*	-6	0	-4	5	1
CN(C)c1ccc(/C=C/c2ccc3ccccc3[n+]2C)cc1	98*	3	-3	-71	4	5
Cc1oc(-c2ccccc2F)nc1CSCC(=O)NC1CCCC1	-33	2	9	2	-5	3
O=C(NNC(=O)c1cccc(-n2cccc2)c1)c1ccc(F)cc1	-1	3	·	52*	·	7
Cc1ccccc1NC(=O)Cc1nc(COC(=O)c2ccc(O)cc2O)cs1	3	-8	-15	9	2	0
Nc1ccc(N2CCN(C(=O)c3ccco3)CC2)cc1	99*	3	9	3	4	-1
O=C(c1ccc([N+](=O)[O-])cc1)N1CCN(c2cccc3[nH]ccc23)CC1	99*	-7	7	2	-15	-12
Cc1[nH]nc(-c2ccc(O)cc2O)c1-c1ccc(Cl)cc1	82*	7	-9	1	11	7
O=C(COc1cccc(F)c1)Nc1nc(-c2ccncc2)cs1	-4	·	·	·	·	0
N#Cc1ncc(C(F)(F)F)cc1Sc1ccc(N)cc1	82*	4	15	1	8	17
Cc1ccc(C(=O)NCCc2n[nH]c(=S)n2C)cc1	3	-2	4	-8	4	-2
CCCC(NC(=O)C(C)Sc1nnnn1C1CC1)c1ccccc1 (stereo not given)	-2	·	·	·	·	-9
CCS(=O)(=O)c1ccc2oc(Nc3cccc(OC)c3)nc2c1	97*	-4	-3	-2	8	-24
CC(=O)Nc1cccc(N=NN2CCCCC2)c1	88*	5	15	-2	5	2
CCOC(=O)CNC(=S)n1cnc(N)n1	-6	-13	-7	-1	57*	-10
C=CC[C@H](CC(=O)N[C@H](CO)Cc1ccccc1)C(=O)N[C@@H](COC(=O)[C@H](CC=C)CC(=O)OC(C)(C)C)Cc1c[nH]c2ccccc12	0	·	·	·	·	·
O=C(CSc1ccc([N+](=O)[O-])cc1)NNC(=O)c1ccccc1F	-2	15	13	5	8	22
Nc1ccc(NC(=O)c2ccco2)c(Cl)c1	99*	8	-8	-9	5	10
CCc1ccc[n+](-c2[nH]c(=O)sc2/C=N/N=C(\[O-])c2ccncc2)c1	1	0	10	-11	10	-8
CCN(Cc1ccccc1)S(=O)(=O)c1ccc(S(=O)(=O)N2CCN(C)CC2)cc1	·	-13	-1	-3	1	-2
C(=N\Nc1nc2ccccc2[nH]1)/c1ccncc1	98*	-5	9	-14	4	-10

Screens (PubChem BioAssay)
